Calls of active or inactive are those of the source.
Columns and labels:
Cannabinoid receptor 2 [1] = target: T1, Cannabinoid receptor 2 (Homo sapiens, UniProt P34972); assay: Agonist activity at human CB2 receptor expressed in CHO-K1 cells assessed as enhancement of beta arrestin-2 recruitment incubated for 90 mins by […] chemiluminescence based assay; type: functional, cell-based
Summary of the method: (§1)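 PathHunter beta-arrestin2 recruitment in DiscoveRx CHO-K1 cells stably expressing hCB2R, seeded overnight in Opti-MEM with 1% FBS at 37 °C. Ligands (0.10 nM–10 μM) added for 90 min at 37 °C, then detection solution 60 min at room temperature and chemiluminescence read.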

Cannabinoid receptor 2 [2] = target: T1, Cannabinoid receptor 2; assay: Displacement of [3H]-CP55,940 from human CB2R expressed in CHO-K1 cell membranes assessed as inhibition constant incubated for 2 hrs by liquid scintillation spectrometry; design: species or system Membrane
Cannabinoid receptor 2 [3] = target: T1, Cannabinoid receptor 2; assay: Agonist activity at human CB2 receptor expressed in CHO-K1 cells assessed as enhancement of beta arrestin-2 recruitment at 10 uM incubated for 90 mins by HitHunter chemiluminescence based assay relative to CP55,940; type: functional, cell-based
Summary of the method: as §1, with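 “read. Data expressed as % CP55,940 response and fitted by three-parameter nonlinear regression; n = 6 independent experiments in triplicate.” for “read.”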

Cannabinoid receptor 2 [4] = target: T1, Cannabinoid receptor 2; assay: Displacement of [3H]-CP55,940 from human CB2R expressed in CHO-K1 cell membranes incubated for 2 hrs by liquid scintillation spectrophotometry relative to CP55,940; details: Membrane
Summary of the method: (§2)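 Membranes from CHO-K1 cells stably expressing hCB1R or hCB2R (50 μg protein) incubated with 1 nM [3H]CP55,940 and compound (0.10 nM–10 μM) in Tris binding buffer with 0.1% BSA, pH 7.4, for 120 min at 37 °C. Bound ligand filtered on GF/B and counted by liquid scintillation. Nonspecific binding defined with 1 μM unlabelled CP55,940; three-parameter fit; n = 3 in duplicate.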

Cannabinoid receptor 2 [5] = target: T1, Cannabinoid receptor 2; assay: Agonist activity at human CB2 receptor expressed in CHO-K1 cells assessed as inhibition of froskolin-stimulated cAMP accumulation incubated for 90 mins by HitHunter chemiluminescence based assay; type: functional, cell-based
Summary of the method: (§3)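 HitHunter assay in DiscoveRx CHO-K1 hCB2R cells, seeded overnight in Opti-MEM with 1% FBS, then put in assay buffer. Cells cotreated at 37 °C for 90 min with 10 μM forskolin and ligand (0.10 nM–10 μM). cAMP antibody/detection solutions added for 60 min at room temperature, then solution A for 180 min, then chemiluminescence read.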

Cannabinoid receptor 2 [6] = target: T1, Cannabinoid receptor 2; assay: Agonist activity at human CB2 receptor expressed in CHO-K1 cells assessed as inhibition of froskolin-stimulated cAMP accumulation at 10 uM incubated for 90 mins by HitHunter chemiluminescence based assay relative to CP55,940; type: functional, cell-based
Summary of the method: as §3, with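 “read. Response given as % CP55,940; three-parameter fit; n = 6 in triplicate.” for “read.”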

Cannabinoid receptor 1 [7] = target: T2, Cannabinoid receptor 1 (Homo sapiens, UniProt P21554); assay: Displacement of [3H]-CP55,940 from human CB1R expressed in CHO-K1 cell membranes assessed as inhibition constant incubated for 2 hrs by liquid scintillation spectrometry analysis; design: species or system Membrane
Cannabinoid receptor 1 [8] = target: T2, Cannabinoid receptor 1; assay: Displacement of [3H]-CP55,940 from human CB1R expressed in CHO-K1 cell membranes incubated for 2 hrs by liquid scintillation spectrometry relative to CP55,940; details: Membrane; summary of the method: as §2
Cannabinoid receptor 2 [9] = target: T1, Cannabinoid receptor 2; assay: Agonist activity at human CB2 receptor expressed in CHO-K1 cells assessed as inhibition of froskolin-stimulated cAMP accumulation incubated for 90 mins in presence of EC-21a by HitHunter chemiluminescence based assay; type: functional, cell-based
Cannabinoid receptor 2 [10] = target: T1, Cannabinoid receptor 2; assay: Agonist activity at human CB2 receptor expressed in CHO-K1 cells assessed as inhibition of froskolin-stimulated cAMP accumulation at 50 nM incubated for 90 mins in presence of EC-21a by HitHunter chemiluminescence based assay relative to CP55,940; type: functional, cell-based
Cannabinoid receptor 2 [11] = target: T1, Cannabinoid receptor 2; assay: Agonist activity at human CB2 receptor expressed in CHO-K1 cells assessed as inhibition of froskolin-stimulated cAMP accumulation incubated for 90 mins in presence of SR144528 by HitHunter chemiluminescence based assay; type: functional, cell-based
Summary of the method: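 Forskolin (10 μM)-stimulated cAMP HitHunter assay in CHO-K1 hCB2R cells, 90 min at 37 °C. Ligand at 0.1 nM–10 μM given at the same time as a fixed 100 nM SR144528. Data given as % CP55,940; three-parameter fit; 3–6 independent experiments in triplicate.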

Cannabinoid receptor 2 [12] = target: T1, Cannabinoid receptor 2; assay: Agonist activity at human CB2 receptor expressed in CHO-k1 cells assessed as inhibition of froskolin-stimulated cAMP accumulation at 5 nM incubated for 90 mins in presence of EC-21a by HitHunter chemiluminescence based assay relative to CP55,940; type: functional, cell-based
Mus musculus [13] = assay: Antinociceptive activity against oxaliplatin-induced neuropathic pain in po dosed CD-1 albino mouse assessed as decrease in neuropathic pain measured upto 75 min by cold plate assay; type: functional, organism-based; details: DDE = dose-dependent effect
Summary of the method: (§4)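 Male CD-1 mice (22–25 g) given oxaliplatin 2.4 mg/kg i.p. in 5% glucose on days 1–2, 5–9 and 12–14. On day 15 compound given orally at 1, 5 or 20 mg/kg in 1% carboxymethylcellulose. Cold plate held at 4 °C; latency to paw licking or lifting recorded (cut-off 60 s) at 15, 30, 45, 60 and 75 min. 16 mice per group over 2 experimental sets.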

[14] = Cytotoxicity against LPS/TNFalpha-induced HMC3 cells assessed as reduction in cell viability at 1 uM pretreated with compound for 1 hr followed by LPS/TNFalpha stimulation and measured after 24 hrs by MTT assay; type: toxicity, cell-based; details: human, hmc3, 25 h
Summary of the method: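 HMC3 microglial cells exposed to compound at 100 nM, 1 μM and 10 μM; viability read by MTT reduction. n = 3 independent experiments in triplicate; one-way ANOVA with Tukey test.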

HMC3 [15] = assay: Antiinflammatory activity in LPS/TNFalpha-induced HMC3 cells assessed as decrease in IL-6 release at 1 uM pretreated with compound for 1 hr followed by LPS/TNFalpha stimulation and measured after 24 hrs by ELISA; type: functional, cell-based; details: Homo sapiens, time 25.0 hrs
Summary of the method: (§5)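 HMC3 human microglia in high-glucose DMEM with 10% FBS, pretreated 1 h with compound (100 nM–10 μM), then stimulated with LPS (10 μg/mL) plus TNFα (50 ng/mL) for 24 h. IL-6 or IL-10 in the medium measured by ELISA. SR144528 (1 μM) added 15 min before agonist where used; JWH133 served as positive control. n = 3 in duplicate; ANOVA with Tukey test.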

BV-2 [16] = assay: Antiinflammatory activity in LPS-induced mouse microglial BV-2 cells assessed as decrease in IL-6 release at 1 uM preincubated for 1 hr followed by LPS-stimulation and measured after 4 hrs by ELISA; type: functional, cell-based; details: time 5.0 hrs
Summary of the method: (§6)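 Murine BV2 microglia given 1 μM compound 1 h before LPS (5 μg/mL), then stimulated 4 h. IL-6 or IL-10 in the medium measured by ELISA (pg/mL). Where used, SR144528 (1 μM) added 15 min before agonist. n = 3 independent experiments in duplicate; one-way ANOVA with Tukey test.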

Mus musculus [17] = assay: Antinociceptive activity against oxaliplatin-induced neuropathic pain in CD-1 albino mouse assessed as decrease in neuropathic pain at 20 mg/kg, po measured after 15 to 60 mins by cold plate assay; type: functional; design: scale not given: the % may be the effect or the level left; details: time 15-60 min; summary of the method: as §4
BV-2 [18] = assay: Antiinflammatory activity in LPS-induced mouse microglial BV-2 cells assessed as increase in IL-10 release at 1 uM preincubated for 1 hr followed by LPS-stimulation and measured after 4 hrs by ELISA; type: functional, cell-based; details: time 5.0 hrs; summary of the method: as §6
HMC3 [19] = assay: Antiinflammatory activity in LPS/TNFalpha-induced HMC3 cells assessed as increase in IL-10 release at 1 uM pretreated with compound for 1 hr followed by LPS/TNFalpha stimulation and measured after 24 hrs by ELISA; type: functional, cell-based; details: Homo sapiens, time 25.0 hrs; summary of the method: as §5

T2 sequence (P21554 whole entry): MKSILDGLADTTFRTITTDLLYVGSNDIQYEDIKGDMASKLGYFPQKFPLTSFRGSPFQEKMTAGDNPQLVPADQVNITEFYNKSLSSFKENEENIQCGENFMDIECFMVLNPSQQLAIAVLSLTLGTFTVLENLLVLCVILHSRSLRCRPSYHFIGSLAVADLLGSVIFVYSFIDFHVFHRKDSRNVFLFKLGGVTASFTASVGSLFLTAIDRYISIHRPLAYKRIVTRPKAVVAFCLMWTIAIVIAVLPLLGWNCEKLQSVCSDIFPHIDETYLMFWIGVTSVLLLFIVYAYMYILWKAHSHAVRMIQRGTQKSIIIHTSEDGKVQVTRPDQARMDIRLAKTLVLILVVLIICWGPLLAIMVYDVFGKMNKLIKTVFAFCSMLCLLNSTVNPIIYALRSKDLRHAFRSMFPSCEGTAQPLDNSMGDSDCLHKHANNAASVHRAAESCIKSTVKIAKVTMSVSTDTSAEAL
T1 sequence (P34972 whole entry): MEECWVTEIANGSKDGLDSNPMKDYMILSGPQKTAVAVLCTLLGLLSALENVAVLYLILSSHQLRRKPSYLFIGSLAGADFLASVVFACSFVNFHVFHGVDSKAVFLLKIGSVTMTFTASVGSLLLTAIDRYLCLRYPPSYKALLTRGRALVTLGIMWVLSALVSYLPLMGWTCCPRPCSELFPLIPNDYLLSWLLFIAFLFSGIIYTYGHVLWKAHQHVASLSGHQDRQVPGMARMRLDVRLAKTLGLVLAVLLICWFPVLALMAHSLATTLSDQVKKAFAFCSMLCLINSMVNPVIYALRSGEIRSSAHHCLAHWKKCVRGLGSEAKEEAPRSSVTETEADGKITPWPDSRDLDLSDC

## Cc1c(Br)cn(Cc2ccc(F)cc2)c(=O)c1NC(=O)C1CCCCCC1
Cannabinoid receptor 2 [1]
  EC50: > 10000 nM
Cannabinoid receptor 2 [2]
  Ki: 19 nM
Cannabinoid receptor 2 [3]
  Emax: 1.4%
Cannabinoid receptor 2 [4]; filed as agonist
  Emin: 130%
Cannabinoid receptor 2 [5]
  EC50: > 10000 nM
Cannabinoid receptor 2 [6]
  Emax: 2.5%
Cannabinoid receptor 1 [7]
  Ki: > 10000 nM
Cannabinoid receptor 1 [8]; filed as agonist
  Emin: 103%

## Cc1c(Br)cn(Cc2cn(CCCn3c(C)c(Br)cc(C(=O)NC4CCCCCC4)c3=O)nn2)c(=O)c1NC(=O)C1CCCCCC1
Cannabinoid receptor 2 [1]
  EC50: 560 nM
Cannabinoid receptor 2 [3]; filed as agonist
  Emax: 53%
Cannabinoid receptor 2 [5]
  EC50: > 10000 nM
Cannabinoid receptor 2 [6]
  Emax: 21%

## CCCCCCC(C)(C)c1ccc([C@@H]2C[C@H](O)CC[C@H]2CCCO)c(O)c1
Cannabinoid receptor 2 [4]
  Emin: 0%
Cannabinoid receptor 1 [8]
  Emin: 0%

## Cc1c(Br)cn(Cc2cn(CCCCCn3c(C)c(Br)cc(C(=O)NC4CCCCCC4)c3=O)nn2)c(=O)c1NC(=O)C1CCCCCC1
Cannabinoid receptor 2 [1]
  EC50: > 10000 nM
Cannabinoid receptor 2 [3]; filed as agonist
  Emax: 41%
Cannabinoid receptor 2 [5]
  EC50: > 10000 nM
Cannabinoid receptor 2 [6]
  Emax: 22%

## Cc1nc(OCCCCCn2cc(CCCn3cc(Br)c(C)c(NC(=O)C4CCCCCC4)c3=O)nn2)c(C(=O)NC2CCCCCC2)cc1Br
Cannabinoid receptor 2 [9]
  Emax: 20%
Cannabinoid receptor 2 [1]
  EC50: > 10000 nM
Cannabinoid receptor 2 [2]
  Ki: 1.9 nM
Cannabinoid receptor 2 [10]
  Emax: 38%
Cannabinoid receptor 2 [3]; filed as agonist
  Emax: 43%
Cannabinoid receptor 2 [4]; filed as agonist
  Emin: 52%
Cannabinoid receptor 2 [5]
  EC50: 8 nM
Cannabinoid receptor 2 [6]
  Emax: 38%
Cannabinoid receptor 2 [11]
  Emax: 39%
Cannabinoid receptor 2 [12]
  Emax: 29%
Cannabinoid receptor 1 [7]
  Ki: > 10000 nM
Cannabinoid receptor 1 [8]; filed as agonist
  Emin: 95%

## Cc1c(Br)cn(CCCc2cn(CCCCCn3c(C)c(Br)cc(C(=O)NC4CCCCCC4)c3=O)nn2)c(=O)c1NC(=O)C1CCCCCC1
Cannabinoid receptor 2 [9]
  EC50: 2.2 nM
Cannabinoid receptor 2 [1]
  EC50: > 10000 nM
Cannabinoid receptor 2 [2]
  Ki: 1.4 nM
Cannabinoid receptor 2 [10]
  EC50: 8 nM
Mus musculus [13]
  Activity: Dde
Cannabinoid receptor 2 [3]
  Emax: 30%
[14]
  Activity: Non-Toxic
HMC3 [15]
  Activity: Active
Cannabinoid receptor 2 [4]; filed as agonist
  Emin: 40%
BV-2 [16]
  Activity: Active
Mus musculus [17]
  Activity: 100%
Cannabinoid receptor 2 [5]
  EC50: 73 nM
BV-2 [18]
  Activity: Active
HMC3 [19]
  Activity: Active
Cannabinoid receptor 2 [6]; filed as agonist
  Emax: 52%
Cannabinoid receptor 2 [11]
  EC50: 61 nM
Cannabinoid receptor 1 [7]
  Ki: > 10000 nM
Cannabinoid receptor 1 [8]; filed as agonist
  Emin: 89%

## Cc1c(Br)cc(C(=O)NC2CCCCCC2)c(=O)n1Cc1ccc(F)cc1
Cannabinoid receptor 2 [1]
  EC50: 63 nM
Cannabinoid receptor 2 [2]
  Ki: 7 nM
Cannabinoid receptor 2 [3]; filed as agonist
  Emax: 45%
Cannabinoid receptor 2 [4]
  Emin: 13%
Cannabinoid receptor 2 [5]
  EC50: 20 nM
Cannabinoid receptor 2 [6]; filed as agonist
  Emax: 76%
Cannabinoid receptor 1 [7]
  Ki: 0.79 nM
Cannabinoid receptor 1 [8]
  Emin: 29%

## Cc1c(Br)cn(CCCc2cn(CCCn3c(C)c(Br)cc(C(=O)NC4CCCCCC4)c3=O)nn2)c(=O)c1NC(=O)C1CCCCCC1
Cannabinoid receptor 2 [1]
  EC50: > 10000 nM
Cannabinoid receptor 2 [3]; filed as agonist
  Emax: 46%
Cannabinoid receptor 2 [5]
  EC50: > 10000 nM
Cannabinoid receptor 2 [6]
  Emax: 21%
